RAD54 inh = inhibitors of human RAD54 branch migration, primary screen, biochemical, fluorescence, single point; RAD54 Holliday junction branch migration, FAM/BHQ fluorescence; inhibition, % at 10.4 µM; 0.14% of 360,000 active; DNA repair and recombination protein RAD54-like (Homo sapiens), Q92698;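 active = mean normalized replicate activity at least 40 and at least half of replicates scoring 40 or more; inconclusive = only one of the two criteria met; inactive = mean below 40 and under half of replicates reaching 40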;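 also: inhibitors cause a drop in the FAM fluorescence signal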
Target sequence (Q92698 whole entry, looked up): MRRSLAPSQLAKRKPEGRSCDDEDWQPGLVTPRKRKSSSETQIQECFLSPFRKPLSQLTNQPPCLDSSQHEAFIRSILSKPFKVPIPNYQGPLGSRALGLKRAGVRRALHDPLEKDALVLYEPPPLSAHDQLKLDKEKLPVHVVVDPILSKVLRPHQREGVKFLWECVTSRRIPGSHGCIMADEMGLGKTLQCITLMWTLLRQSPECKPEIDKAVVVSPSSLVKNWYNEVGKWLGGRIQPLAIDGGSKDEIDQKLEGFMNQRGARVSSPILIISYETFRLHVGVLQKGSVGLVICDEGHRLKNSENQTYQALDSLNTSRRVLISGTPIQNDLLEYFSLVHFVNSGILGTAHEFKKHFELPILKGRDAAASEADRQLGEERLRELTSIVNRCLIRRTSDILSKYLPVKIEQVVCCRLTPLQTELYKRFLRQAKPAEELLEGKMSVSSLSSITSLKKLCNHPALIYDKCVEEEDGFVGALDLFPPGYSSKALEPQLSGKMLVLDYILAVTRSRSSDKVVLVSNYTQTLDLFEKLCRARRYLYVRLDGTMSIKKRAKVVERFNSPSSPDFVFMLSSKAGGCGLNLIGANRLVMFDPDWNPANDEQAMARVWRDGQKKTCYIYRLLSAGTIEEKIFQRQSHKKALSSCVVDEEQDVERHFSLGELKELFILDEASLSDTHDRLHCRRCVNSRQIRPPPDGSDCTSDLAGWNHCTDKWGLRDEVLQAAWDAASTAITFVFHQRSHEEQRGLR
SR-BI DiI-HDL act = activators of SR-BI mediated DiI-HDL uptake, primary screen, ldlA[mSR-BI] CHO cells, DiI fluorescence; activation, % at 12.5 µM; 0.096% of 320,000 active; AID 504775, 2011; 3 h; 100 = double the neutral-control signal;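 active = mean replicate activation of at least 60% and every replicate at or above 60%; inconclusive = mean or all-replicate condition met, but not both; inactive = mean below 60% and not all replicates reaching 60%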
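system = CHO ldlA[mSR-BI] cells, LDL receptor-null, SR-BI overexpressing | medium = Ham's F12 with 0.5% BSA, HEPES 25 mM, pH 7.4 | probe or stimulus = DiI-HDL 10 µg/mL | compound dosing = single-point compound dose | incubation = compound exposure 3 h, 37 °C | technique = DiI fluorescence, bottom read | read-out = cell-associated DiI fluorescence as measure of HDL uptake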
SR-BI HDL uptake = inhibitors of SR-BI mediated HDL lipid uptake, primary screen, ldlA[mSR-BI] cells, fluorescence, single point | 0.96% of 320,000 active | ldlA[mSR-BI] CHO cells, DiI-HDL uptake fluorescence, 3 h | Scavenger receptor class B member 1 (Mus musculus), Q61009 | inhibition, % at 12.5 µM | AID 488896, 2010;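 active = mean replicate inhibition of at least 70% and a set share of replicates each scoring 70 or more; inconclusive = meets just one of the two criteria; inactive = fails both criteria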
dFosB activator = activators of delta FosB homodimer, primary screen, biochemical, fluorescence polarization, TAMRA-CDK5 oligo, single point | Protein FosB (Mus musculus), P13346 | purified delta FosB; percent of positive-control signal above neutral wells | activation, % at 25 µM | 0.99% of 340,000 active;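 active = mean activation above about 17%, with every replicate also reaching it, limit read from the data, passing the limit was not always enough; inconclusive = only one of the two conditions met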
S100A4 MyoIIA = inhibitors of S100A4-myosin IIA peptide binding, primary screen, biochemical, fluorescence polarization, TAMRA-MyoIIA peptide. inhibition, % at 10.7 µM. 0.14% of 360,000 active;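 active = mean inhibition of at least 70% across replicates, with every replicate also reaching that level; inconclusive = mean inhibition reaches 70% but some replicates fall short; inactive = mean inhibition below 70%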
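Material: S100A4 monomer protein / Buffer or medium: 50 mM HEPES pH 7.2, 10 mM CaCl2, 100 mM KCl / Times: 5 min incubation before reading / Benchmarks: neutral control DMSO, positive control TFP / Reagent: labelled myosin peptide probe, 5 nM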
PvdQ inh = P. aeruginosa PvdQ acylase inhibitors, primary screen, biochemical, fluorescence, plate reader and imaging, single point; purified PvdQ acylase; AID 488965, 2010; PvdQ acylase [Pseudomonas aeruginosa LESB58]; inhibition, % at 10 µM; 0.063% of 340,000 active; in the data active = inhibition above about 30%, passing the limit was not always enough; inconclusive = no clear call, values can overlap the other calls
Numbers stand for hits; 0 = inactive; ? = inconclusive; - = no result shown; + = active, no number; ! = not confirmed by another sample. The list is not random: actives were taken first. Their share in the collection is about 1.6%.

SMILES | RAD54 inh | SR-BI DiI-HDL act | SR-BI HDL uptake | dFosB activator | S100A4 MyoIIA | PvdQ inh
C[C@@H]1CN([C@H](C)CO)C(=O)c2cc(NS(=O)(=O)c3ccccc3)ccc2O[C@@H](C)CCCCO[C@@H]1CN(C)C(=O)c1ccccc1 | 0 | - | - | - | 0 | -
Cc1ccc(C)c(CN2C(=O)C(C)Oc3ccc(C)cc32)c1 (centres undefined) | 0 | 0 | 77 | 0 | - | 0
CCOC1=CC(=O)OC(c2ccccc2)C1 (centres undefined) | 0 | 0 | 0 | 0 | 0 | 81
CCN(CC)c1ccc(-c2sc(Nc3ccccc3)n[n+]2-c2ccc(F)cc2)cc1 | 0 | 0 | 0 | 27.6 | 0 | 0
Nc1nonc1-n1nnc(C(=O)N/N=C/c2ccccc2F)c1-c1cccs1 | 0 | 0 | 74.4 | 0 | 0 | 0
N#Cc1nc(-c2ccc(OCc3ccc(Cl)cc3)cc2)oc1N1CCOCC1 | 0 | 0 | 75.5 | 0 | 0 | 0
CC(=O)c1ccc(NC(=O)C(C)Sc2nnc(C3CC3)n2C2CC2)cc1 (centres undefined) | 0 | 0 | 76 | 0 | 0 | 0
COc1ccccc1NC(=O)c1ccc(NC(=O)CN2CCN(C(=O)c3ccco3)CC2)cc1 | - | 0 | 79 | 0 | 0 | 0
C/C=C/c1ccc([C@H]2[C@@H](CNC(C)C)N(Cc3cccnc3)[C@H]2CO)cc1 | 0 | - | - | - | 0 | -
CN(C)CC(=O)Nc1ccc2c(c1)[C@@H]1C[C@@H](CC(=O)NCc3ccccc3)O[C@@H](CO)[C@@H]1O2 | 0 | - | - | - | 0 | -
C[C@@H]1CN([C@H](C)CO)C(=O)c2cc(NS(=O)(=O)c3cn(C)cn3)ccc2O[C@@H](C)CCCCO[C@H]1CN(C)Cc1ccccc1 | 0 | - | - | - | 0 | -
CCOc1ccc(S(=O)(=O)N(C)c2ccc(OCC(=O)Nc3nc(-c4cc(OC)ccc4OC)cs3)cc2)cc1 | 0 | 0 | 82 | 0 | 0 | 0
COc1ccccc1N(C(=O)c1snc(C(N)=O)c1N)C(C(=O)NCc1ccccc1)c1ccc(O)cc1 (centres undefined) | 0 | - | - | 0 | 0 | 0
COc1ccc(-c2cc(C(=O)Nc3ccc(O)cc3)c3ccccc3n2)cc1OC | 0 | 0 | 81.2 | 0 | 0 | 0
Cc1ccccc1C(=O)Nc1ccccc1-c1nnn(CC(=O)Nc2ccc3c(c2)OCCO3)n1 | 0 | 0 | 0 | 31 | - | 0
CCOc1ccccc1NC(=O)c1cc(-c2ccccn2)nc2ccccc12 | 0 | 0 | 75 | 0 | 0 | 0
CCOc1ccc(NC(=O)CN(C)C(=O)c2cccc3ccccc23)cc1OCC | 0 | 0 | 77.7 | 0 | 0 | 0
C[C@@H](NC(=O)C[C@H]1C=C[C@@H](NC(=O)Cc2ccccn2)[C@@H](CO)O1)c1ccccc1 | 0 | - | - | - | 0 | -
C[C@H]1CN([C@@H](C)CO)S(=O)(=O)c2ccc(C3=CCCCC3)cc2O[C@H]1CN(C)Cc1ccccc1 | 0 | - | - | - | 100 | -
CCOC(=O)c1c(C)[nH]c(C(=O)OCc2ccccc2)c1C | 0 | 0 | 0 | 0 | 0 | 0
COC(=O)c1c(C)[nH]c(C(=O)C(C)OC(=O)C2CC(=O)N(CCc3ccccc3)C2)c1C (centres undefined) | 0 | 0 | 0 | 0 | 0 | 0
Cc1ccccc1NC(=O)Cn1nnc(C(=O)NCc2ccco2)c1N | - | 0 | 0 | 0 | 0 | 0
CCNC(=O)C[C@H]1CC[C@H]2[C@@H](COC[C@H](O)CN2C(=O)Nc2cccc(OC)c2)O1 | 0 | - | - | - | - | -
Cc1ccc(C(=O)OCC(=O)Nc2sccc2C(N)=O)cc1NC(=O)c1ccco1 | 0 | 0 | 0 | 0 | - | 0
C[C@@H]1CN([C@@H](C)CO)C(=O)c2cc(NC(=O)C3CC3)ccc2O[C@@H]1CN(C)C(=O)Nc1ccccc1 | 0 | - | - | - | 0 | -
SMILES | RAD54 inh | SR-BI DiI-HDL act | SR-BI HDL uptake | dFosB activator | S100A4 MyoIIA | PvdQ inh
COc1ccccc1NC(=O)Cn1c(O)c(N=NC(=O)c2ccccc2O)c2ccccc21 | 0 | 0 | 0 | 69.9 | 0 | 0
COc1ccccc1CN1CCN(C(=O)c2cccc3ccccc23)CC1 | 0 | - | - | - | 0 | -
COc1cc(C2Nc3cccc4cccc(c34)N2)ccc1O | 0 | 0 | 0 | 52 | 0 | 0
COc1ccc(NC(=O)N(C)C[C@@H]2Oc3ncc(C#CC(C)(C)O)cc3C(=O)N([C@H](C)CO)C[C@@H]2C)cc1 | 0 | - | - | - | 112.0 | -
COc1ccc([C@H]2CC(=O)C=C(c3cccc4c3Oc3ccccc3S4)C2)cc1OC | 0 | 0 | 80 | 0 | 0 | 0
O=C(NNC(=O)c1ccccc1OCc1ccccc1)c1ccccc1O | 0 | 0 | 114 | 0 | 0 | 0
CC(C)c1ccc(-c2nc(N3CCCCCC3)nc3n[nH]c(N)c23)cc1 | 0 | 0 | 89.6 | 0 | - | 0
COc1ccc(NC(=O)Nc2cc3oc4ccccc4c3cc2OC)cc1 | 0 | 0 | 98 | 0 | 0 | 0
Nc1ccc(C(=O)Nc2ccc3nc(-c4cccnc4)[nH]c3c2)cc1 | 0 | 0 | 0 | 0 | - | 0
NC(=S)N/N=C/c1ccc(-c2ccc([N+](=O)[O-])cc2)o1 | - | 0 | 71.2 | 0 | 0 | 0
O=C(N[C@H]1CC[C@H](CCn2cc(C3CCCC3)nn2)O[C@@H]1CO)c1cccnc1 | - | - | - | - | 0 | -
COc1ccc2c3c(n(C)c2c1)[C@@H](CO)N(C(C)=O)CC31CCN(Cc2ccccc2OC)CC1 | - | - | - | - | 0 | -
O=C(CN1C(=O)/C(=C/c2ccc(F)cc2)SC1=S)NC1C=CS(=O)(=O)C1 (centres undefined) | 0 | 0 | 0 | 26 | 0 | 0
COCCn1c(SCC(=O)Nc2ccc(NC(=O)c3ccco3)c(OC)c2)nc2ccccc2c1=O | 0 | 0 | 74 | 0 | 0 | 0
O=C(Nc1ccc(NC(=O)c2ccc(Cl)cc2Cl)cc1)c1cccs1 | 0 | 0 | 0 | 0 | 0 | 0
CCCc1ccc(-c2cc(C(=O)NCCc3ccc(S(N)(=O)=O)cc3)c3ccccc3n2)cc1 | - | 0 | 0 | 0 | - | 0
CC1(C)Cc2c(sc3nc(SCC(=O)NCc4ccco4)n(-c4ccccc4)c(=O)c23)CS1 | - | 0 | 0 | 0 | - | 0
C[C@H](CO)N1C[C@H](C)[C@H](CN(C)C(=O)Cc2ccccn2)Oc2cc(C#Cc3ccccc3)ccc2S1(=O)=O | 0 | - | - | - | 0 | -
COc1ccc(O)c(/C=N/NC(=O)c2cccc(N3CCCC3=O)c2)c1 | 0 | 0 | 89 | 0 | 0 | 0
Oc1ccc(C[C@H]2CNC(=S)N2CC2CCCN2C[C@H](Cc2ccc(O)cc2)N2C[C@H](Cc3ccc(O)cc3)N(CC3CCCCCC3)C2=S)cc1 (some centres undefined) | 0 | 186 | 0 | 0 | 0 | 0
Cc1cc(NC(=O)c2cc3cccc([N+](=O)[O-])c3[nH]2)ccc1F | 0 | 0 | 77.4 | 0 | 0 | 0
